Screening results deposited in PubChem BioAssay by several laboratories.
ROMK primary: modulators of human ROMK potassium channel | P48048 | Tet-inducible ROMK, thallium flux fluorescence; actives lie on both sides | B-score at 10 µM | actives 2% (n = 130,000);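 active = signal ratio slope over the read window, or its plate-corrected B-score, at least 3 SD from the plate mean, either direction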;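 also: B-score of the F/F0 ratio slope over 7 to 12 s after thallium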
Target sequence (P48048 whole entry, looked up): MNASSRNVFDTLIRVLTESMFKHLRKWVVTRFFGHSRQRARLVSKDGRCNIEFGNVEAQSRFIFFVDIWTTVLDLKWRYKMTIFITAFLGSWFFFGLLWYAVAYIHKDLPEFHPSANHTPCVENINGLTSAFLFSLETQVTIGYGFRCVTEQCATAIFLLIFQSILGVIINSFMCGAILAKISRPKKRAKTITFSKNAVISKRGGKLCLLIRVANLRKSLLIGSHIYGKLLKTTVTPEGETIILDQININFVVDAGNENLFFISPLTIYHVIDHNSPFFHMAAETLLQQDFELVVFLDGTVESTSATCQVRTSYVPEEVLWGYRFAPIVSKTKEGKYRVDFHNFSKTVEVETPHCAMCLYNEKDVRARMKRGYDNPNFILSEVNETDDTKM
Calb biofilm kill: mixtures killing C. albicans biofilm; AID 1242; actives 0.02% (n = 120,000); C. albicans biofilm persisters + clotrimazole, fluorescence viability; primary screen in compound mixtures of four per well; inhibition, % at 7.6 µM;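 active = inhibition above 30.3% in the primary screen of four-compound pools, then above 30% when the compound was retested; inconclusive = passed the primary limit but could not be retested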;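 also: compounds exposed to preformed 24 h biofilms for 48 h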
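Probe or stimulus – Clotrimazole 50 µg/mL co-treatment · System – C. albicans biofilms · Schedule – 24 h biofilm formation, then 48 h compound exposure, 37 °C · Evaluation – percent inhibition of biofilm viability · Technique – 2-h Alamar Blue fluorescence, 535/590 nm excitation/emission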
ROMK hit retest: confirmation of human ROMK potassium channel modulators | shares compounds with ROMK primary | ROMK thallium flux, fluorescence ratio; hits give low values | normalized thallium flux (F/F0 slope) at 10 µM | actives 54% (n = 3,000);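 active = Flux at 10 µM at least 3 SD below or above vehicle control mean in one or both replicates; inconclusive = no clear call, values can overlap the other calls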
Each line names hits and unclear results; the compound was inactive in the other large screens (follow-up assays come after a bar, where shown). This is one part of a sample in which hits are shown more often than they occur.

CCCCOC(=O)c1ccc(NC(=O)C(=O)NCCN(C)C)cc1	none (no result: ROMK primary)
O=C(CN1CCN(C(c2ccccc2)c2ccccc2)CC1)N1CCN(c2ccccc2)CC1	ROMK primary -3.7 | ROMK hit retest 0.063
C1CCN(c2nc(N3CCCCC3)nc(N3CCNCC3)n2)CC1	ROMK primary -3.05 (no result: Calb biofilm kill) | ROMK hit retest 0.0669
NC(=O)c1cc2ccncc2c2ccccc12	none
Cc1ccc(-c2nc(SCC(=O)NCC3CCCO3)c(-c3ccccc3)[nH]2)cc1 (configuration not stated)	none
O=[N+]([O-])c1cccc(COc2ncnc3cc([N+](=O)[O-])ccc23)c1	none (no result: ROMK primary)
CCNC(=S)Nc1ccc(Cl)c(C(F)(F)F)c1	none
CCCCOc1ccc(CC(=O)NO)cc1	none (no result: ROMK primary) | ROMK hit retest inactive
CC(=O)n1nc(-c2ccccc2)nc1NCc1cccs1	none
CC1CCN(S(=O)(=O)c2ccc3ncn(CC(=O)N4CCN(C)CC4)c(=O)c3c2)CC1	none
Cc1ccc(C(=O)N/C(=C\c2ccc(-c3ccc(Br)cc3)o2)C(=O)NCCCN(C)C)cc1	ROMK primary -3.69 | ROMK hit retest 0.0478
C/C(=N/NC(=O)CN1CCN(S(=O)(=O)c2ccc(C)cc2)CC1)c1ccco1	none (no result: ROMK primary)
CCOC(=O)c1c(-c2ccccc2)oc2ccc(O)c(CN(C)C)c12	none (no result: Calb biofilm kill)
N#Cc1nc(N2CCCC2)nc(N2CCCC2)n1	ROMK primary -3.45 (no result: Calb biofilm kill) | ROMK hit retest 0.0633
O=C(NCCCn1ccnc1)c1ccc(Cl)c(S(=O)(=O)N2CCOCC2)c1	none (no result: Calb biofilm kill)
COCCn1nnnc1C(c1cc(OC)ccc1OC)N1CCc2ccccc2C1 (configuration not stated)	ROMK primary -2.1 (no result: Calb biofilm kill) | ROMK hit retest inactive
O=C(COC(=O)c1ccc[nH]c1=O)NC1CCCc2ccccc21 (configuration not stated)	none (no result: ROMK primary)
O=C(CSc1ccc2c(c1)OCCO2)NC(=O)Cc1ccccc1	none
O=C(CCn1c2c(c3ccccc31)CCCC2)NNC(=O)c1ccccc1C(=O)O	none (no result: ROMK primary) | ROMK hit retest inactive
Cc1ccc(C(=O)OCC(=O)NCc2cccs2)cc1S(=O)(=O)N1CCOCC1	none
Cc1ccc(-n2ncc(C(=O)Nc3cc(Cl)cc(Cl)c3)c2C2CCNCC2)cc1C	ROMK primary -6.1 | ROMK hit retest 0.048
Cc1ccc(C(=O)NCCn2c(N)c(C#N)c3nc4ccccc4nc32)cc1	none
CCn1c(COc2ccccc2)nnc1SCC(=O)NC1CCCCC1	none (no result: Calb biofilm kill)
Cc1ccccc1/C=N/Nc1nc2ccccc2c(=O)n1O	none
CCOC(=O)c1[nH]c(C=O)c(C(=O)OCC)c1C	none (no result: ROMK primary)
CCC(Oc1ccccc1)C(=O)Nc1ncc([N+](=O)[O-])s1 (configuration not stated)	none
Oc1[nH]c2ccccc2c1N=Nc1ccc(F)cc1	none (no result: ROMK primary)
COc1ccc(C2C(C#N)=C(N)Oc3c2ccc2cccnc32)cc1OC (configuration not stated)	ROMK primary 6.72 | ROMK hit retest inactive
COc1cnc(SCCC(F)=C(F)F)[nH]c1=O	none
COc1ccc(C(=O)NC(=S)N(C)Cc2ccccc2)cc1Br	none
COc1ccc(/C=N/N2CCOCC2)cc1COc1ccc(Cl)cc1	none
CC(C)n1c(O)c(N=NC(=O)C2COc3ccccc3O2)c2ccccc21 (configuration not stated)	none
COc1ccc(CN2CCNC(=O)C2CC(=O)NCCc2c[nH]c3ccccc23)c(OC)c1 (configuration not stated)	none (no result: ROMK primary)
Cc1cccc(OCc2n(CC(=O)OC3CC(C)CCC3C(C)C)c3ccccc3[n+]2C)c1 (configuration not stated)	ROMK primary -6.2 | ROMK hit retest 0.037
CC(C)OC(=O)CCNc1n[nH]c(=O)[nH]c1=O	none (no result: Calb biofilm kill)
CCOC(=O)COc1ccc2ccccc2c1/C=C/[N+](=O)[O-]	none
N#C/C(=C\c1ccc(N2CCCCC2)o1)C(N)=O	none (no result: ROMK primary)
COc1ccccc1C/C(N)=N/OC(=O)c1ccc2c(c1)OCO2	ROMK primary -3.1 | ROMK hit retest inactive
O=C(c1ccc(Cn2c(=S)[nH]c3ccccc3c2=O)cc1)N1CCN(c2ccccn2)CC1	none
Cc1ccc(N=C2NC(=O)/C(=C\c3ccsc3)S2)c(C)c1	none
N#C/C(=N\Nc1cccc(Cl)c1)C(=O)c1ccccc1	none (no result: Calb biofilm kill)
Cc1[nH]n(-c2ccccc2)c(=O)c1N=Nc1ccccc1	none
Cn1cc(Br)c(NC(=O)/C=C/C(=O)O)n1	none
COc1ccc(N=Nc2nc3cc(Br)c(Br)cc3n2C)c(OC)c1	none (no result: ROMK primary)
C=CCOc1ccc2nc(NC(=O)OC)[nH]c2c1	none (no result: Calb biofilm kill)
Cc1ccc(C(=O)CCC(=O)Nc2ccc(Cl)c(S(=O)(=O)Nc3cccc(Cl)c3)c2)cc1	none
Cc1cc2cc(CN(CCN(C)C)C(=S)NCc3ccco3)c(=O)[nH]c2cc1C	ROMK primary -3.71 | ROMK hit retest 0.0594
CCC1(C)Cc2nc(Cl)c(C#N)cc2CO1 (configuration not stated)	none (no result: ROMK primary)
CCOc1ccc(/C=C/[N+](=O)[O-])c2ccccc12	ROMK primary -3.8 (no result: Calb biofilm kill) | ROMK hit retest 0.043
O=C(O)c1cccc(N/N=C/C2=C(Cl)c3cc(Cl)ccc3SC2)c1	ROMK primary 0.76 | ROMK hit retest inactive
COc1cccc(CN2CCN(C(=O)c3cccc4ccccc34)CC2)c1OC	none (no result: Calb biofilm kill)
CCOC(=O)c1nc(Nc2ccc(N3CCC(C)CC3)cc2)c2ccccc2n1	none (no result: ROMK primary)
Cn1c(=O)c(-c2ccccc2)nn2c3ccccc3nc12	none (no result: Calb biofilm kill)
CCOC(=O)c1c(/N=C/c2ccc(C)cc2O)sc2c1CCC2	ROMK primary -2.44 | ROMK hit retest 0.0389
Cc1[nH]c2ccccc2c1CN1CCC(Cc2ccccc2)CC1	none
c1ccc(-n2cnc3cc(NCc4ccco4)ccc32)cc1	ROMK primary 3.31 | ROMK hit retest inconclusive
CCc1ccc(Nc2ncc3c(n2)CC(C)(C)CC3=O)cc1	none (no result: ROMK primary)
CCCCCCCn1c2c(c(=N)c3ccccc31)CCC2	none
CCCCOC(=O)Cn1c(=O)c2c(nc3n2CCCCN3c2ccc(C)cc2)n(C)c1=O	none (no result: ROMK primary, Calb biofilm kill) | ROMK hit retest 0.061
N#CC1=C(N)NC(SCc2ccc(Br)cc2)=C(C#N)C12CCCCC2	ROMK primary -3.91 | ROMK hit retest inactive
COc1cc(N2C(=O)CSC23C(=O)Nc2ccccc23)cc(OC)c1OC (configuration not stated)	none (no result: Calb biofilm kill)
O=C(OC(C(=O)NCc1ccco1)c1ccc(Cl)cc1)c1cccs1 (configuration not stated)	none (no result: ROMK primary)
COC(=O)CCC(=O)Nc1ccc(Br)cc1	none (no result: Calb biofilm kill)
O=C(Nc1cccc(N=Cc2cc(Br)cc(Br)c2O)c1)c1ccco1	none (no result: ROMK primary) | ROMK hit retest 0.11
